According to ChEMBL document CHEMBL4732057, “Design, synthesis and biological evaluation of second-generation benzoylpiperidine derivatives as reversible monoacylglycerol lipase (MAGL) inhibitors” (Eur J Med Chem, 2021):
The source made the active and inactive calls. No cut-off for these calls is given here.

Assays:
SK-OV-3 = experiment: Antiproliferative activity against human SKOV3 cells as reduction in cell growth measured after 96 hrs by Celltiter-glo luminescent assay; format: functional, cell-based; settings: SK-OV-3, 96 h
How it was run: (§1)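 Cell lines kept at 37 °C, 5% CO2; 5 × 10^2 cells per well, compound added the day after seeding at 200 to 0.02 µM. Viability read after 96 h by CellTiter-Glo luminescence. IC50 from logistic dose-response curves, in triplicate; error bars are SD.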

[1] = target: T1, Monoacylglycerol lipase ABHD6 (Mus musculus) (UniProt Q8R2Y0); experiment: Inhibition of ABHD6 in mouse brain membrane up to 30 uM preincubated for 25 mins followed by TAMRA-FP labeling addition and measured after 5 mins by competitive ABPP based analysis; format: cell membranes; settings: dose microM <=30, time 30.0 min
T1 sequence (whole entry): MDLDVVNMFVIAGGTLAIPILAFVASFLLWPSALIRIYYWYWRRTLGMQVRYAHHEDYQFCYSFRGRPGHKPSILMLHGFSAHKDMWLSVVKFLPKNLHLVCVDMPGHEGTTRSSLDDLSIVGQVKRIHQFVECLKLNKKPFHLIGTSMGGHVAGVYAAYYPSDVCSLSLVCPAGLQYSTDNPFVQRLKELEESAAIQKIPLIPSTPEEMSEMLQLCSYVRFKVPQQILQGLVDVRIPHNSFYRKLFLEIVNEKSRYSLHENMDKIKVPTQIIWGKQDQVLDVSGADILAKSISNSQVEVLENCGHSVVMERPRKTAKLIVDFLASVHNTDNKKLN
How it was run: (§2)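 Mouse brain membranes, 4 mg/mL in PBS, preincubated 25 min at 25 °C with compound at 10 µM or a range of concentrations. Labelled 5 min with TAMRA-FP at 125 nM final. Proteins resolved on 11% SDS-PAGE and scanned for fluorescence.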

OVCAR-3 = experiment: Antiproliferative activity against human OVCAR3 cells as reduction in cell growth measured after 96 hrs by Celltiter-glo luminescent assay; format: functional, cell-based; settings: OVCAR-3, 96 h; how it was run: as §1
[2] = target: T2, Monoglyceride lipase (Mus musculus) (UniProt O35678); experiment: Inhibition of MAGL in mouse brain membrane preincubated for 25 mins followed by TAMRA-FP labeling addition and measured after 5 mins by competitive ABPP based analysis; format: cell membranes; settings: time 30.0 min; how it was run: as §2
T2 sequence (whole entry): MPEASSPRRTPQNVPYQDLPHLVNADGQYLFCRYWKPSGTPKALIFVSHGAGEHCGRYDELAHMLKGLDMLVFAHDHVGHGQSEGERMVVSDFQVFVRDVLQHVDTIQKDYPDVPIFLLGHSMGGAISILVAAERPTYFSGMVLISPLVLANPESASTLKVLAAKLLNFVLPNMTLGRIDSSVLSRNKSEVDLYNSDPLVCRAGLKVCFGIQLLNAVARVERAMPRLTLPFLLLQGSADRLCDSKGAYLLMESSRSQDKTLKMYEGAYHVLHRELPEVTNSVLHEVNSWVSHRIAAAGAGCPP

[3] = target: T3, Lysophosphatidylserine lipase ABHD12 (Mus musculus) (UniProt Q99LR1); experiment: Inhibition of ABHD12 in mouse brain membrane up to 30 uM preincubated for 25 mins followed by TAMRA-FP labeling addition and measured after 5 mins by competitive ABPP based analysis; format: cell membranes; settings: dose microM <=30, time 30.0 min; how it was run: as §2
T3 sequence (whole entry): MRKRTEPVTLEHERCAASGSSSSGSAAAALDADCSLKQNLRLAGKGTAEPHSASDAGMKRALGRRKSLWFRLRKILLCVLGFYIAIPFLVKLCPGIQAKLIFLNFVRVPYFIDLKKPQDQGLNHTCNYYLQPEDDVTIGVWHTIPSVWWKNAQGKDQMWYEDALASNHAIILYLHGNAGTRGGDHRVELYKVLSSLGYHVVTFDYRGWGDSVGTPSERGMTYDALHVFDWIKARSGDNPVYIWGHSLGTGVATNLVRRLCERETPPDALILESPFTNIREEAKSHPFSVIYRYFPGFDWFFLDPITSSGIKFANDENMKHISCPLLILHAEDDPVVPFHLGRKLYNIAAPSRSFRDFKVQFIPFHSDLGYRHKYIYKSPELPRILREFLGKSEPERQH

[4] = target: Cannabinoid receptor 1 (CB1) (Homo sapiens, UniProt P21554); experiment: Displacement of [3H]CP55940 from human CB1 receptor at 10 uM incubated for 90 mins by radioligand binding assay; settings: probe [3H]CP55940
Sequence of Cannabinoid receptor 1 (CB1) (P21554 whole entry): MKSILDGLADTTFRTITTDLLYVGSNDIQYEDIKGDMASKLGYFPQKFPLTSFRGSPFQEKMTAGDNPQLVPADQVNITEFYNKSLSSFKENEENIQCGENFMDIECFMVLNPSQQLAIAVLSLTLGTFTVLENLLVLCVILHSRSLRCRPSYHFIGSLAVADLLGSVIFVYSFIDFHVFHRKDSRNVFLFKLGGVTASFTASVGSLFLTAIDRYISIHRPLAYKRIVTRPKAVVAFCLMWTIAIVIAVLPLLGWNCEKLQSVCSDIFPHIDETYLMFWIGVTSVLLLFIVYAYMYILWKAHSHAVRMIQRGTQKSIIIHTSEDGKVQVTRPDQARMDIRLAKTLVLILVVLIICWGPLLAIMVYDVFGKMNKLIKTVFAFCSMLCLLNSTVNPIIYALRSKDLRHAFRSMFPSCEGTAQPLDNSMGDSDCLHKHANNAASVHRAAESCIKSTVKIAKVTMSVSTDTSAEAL
How it was run: (§3)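 Membranes expressing hCB1 or hCB2 in 50 mM Tris-HCl, 2.5 mM EDTA, 5 mM MgCl2, 0.5% BSA, pH 7.4, incubated with compound and 0.5 nM [3H]CP55,940 for 90 min at 30 °C. Nonspecific binding with 10 µM […]; filtered and counted. Screening at 10 µM; two experiments in triplicate.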

[5] = target: T4, Monoglyceride lipase (Homo sapiens) (UniProt Q99685); experiment: Reversible inhibition of human recombinant MAGL using 4-nitrophenylacetate as substrate at 2 uM preincubated with enzyme for 60 mins followed by 40X dilution and 15 mins later incubated with substrate by microplate reader assay; settings: time 75.0 min
T4 sequence (whole entry): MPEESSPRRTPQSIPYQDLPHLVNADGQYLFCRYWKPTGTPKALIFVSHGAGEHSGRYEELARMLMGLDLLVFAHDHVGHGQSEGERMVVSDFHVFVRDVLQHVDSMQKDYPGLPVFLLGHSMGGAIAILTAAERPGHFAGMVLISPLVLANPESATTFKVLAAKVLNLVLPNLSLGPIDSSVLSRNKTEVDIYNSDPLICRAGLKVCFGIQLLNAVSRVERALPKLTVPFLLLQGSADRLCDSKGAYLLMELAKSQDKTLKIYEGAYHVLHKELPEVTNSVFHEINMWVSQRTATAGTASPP
How it was run: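 MAGL (880 ng) incubated 60 min at room temperature with compound at 2 µM in Tris pH 7.2, then diluted 40-fold in buffer. After 15 min, 4-NPA 500 µM stock added and activity read as in the main assay. Compared with 2000 nM and 50 nM undiluted; triplicates of two experiments.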

[6] = Antiproliferative activity against human PDAC-3 cells assessed as inhibition of cell growth incubated for 72 hrs by SRB assay; format: functional, cell-based; settings: PDAC-3, 72 h
How it was run: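 Primary patient-derived PDAC-3 cells, cultured under 20 passages in RPMI-1640 with 10% NBCS. Compounds dissolved in DMSO and tested at 8 concentrations, 156.25 to 20 000 nM. Growth read by sulforhodamine-B assay.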

Cannabinoid receptor 2 = Cannabinoid receptor 2 (Homo sapiens, UniProt P34972); experiment: Displacement of [3H]CP55940 from human CB2 receptor at 10 uM incubated for 90 mins by radioligand binding assay; how it was run: as §3
Sequence of Cannabinoid receptor 2 (P34972 whole entry): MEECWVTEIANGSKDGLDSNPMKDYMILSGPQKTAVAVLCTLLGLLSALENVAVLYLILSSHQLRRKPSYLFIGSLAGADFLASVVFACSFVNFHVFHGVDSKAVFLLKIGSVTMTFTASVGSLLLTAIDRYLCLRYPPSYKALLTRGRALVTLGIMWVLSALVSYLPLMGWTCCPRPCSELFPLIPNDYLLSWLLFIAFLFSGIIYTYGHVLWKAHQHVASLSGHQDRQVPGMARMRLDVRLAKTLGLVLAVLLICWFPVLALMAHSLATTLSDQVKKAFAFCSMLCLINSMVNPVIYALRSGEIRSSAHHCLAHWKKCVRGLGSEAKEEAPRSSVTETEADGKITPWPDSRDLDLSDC

MDA-MB-231 = experiment: Antiproliferative activity against human MDA-MB-231 cells as reduction in cell growth measured after 96 hrs by Celltiter-glo luminescent assay; format: functional, cell-based; settings: MDA-MB-231, 96 h; how it was run: as §1

| IC50 (SK-OV-3) | inhibition [1] | IC50 (OVCAR-3) | inhibition [2] | inhibition [3] | inhibition at 1.5 h, 10 µM [4] | inhibition [5] | inhibition (Cannabinoid receptor 2) | IC50 (MDA-MB-231) | SMILES | IC50 [6] |
| --- | --- | --- | --- | --- | --- | --- | --- | --- | --- | --- |
| 12 µM | inactive | > 100 µM | Dose-dependent effect | inactive | < 10% | Active | < 10% | 65 µM | O=C(c1ccc(Cc2ccccc2)cc1)C1CCN(C(=O)c2cc(O)c(F)cc2F)CC1 | 12 µM |
| 11 µM | inactive | > 100 µM | Dose-dependent effect | inactive | < 10% | Active | < 10% | 63 µM | O=C(c1ccc(Sc2ccccc2)cc1)C1CCN(C(=O)c2cc(O)c(F)cc2F)CC1 | 14.6 µM |
| 4.6 µM | inactive | > 100 µM | Dose-dependent effect | inactive | < 10% | Active | < 10% | 43 µM | O=C(c1ccc(Sc2ccccc2)cc1)C1CCN(C(=O)c2cc(O)ccc2F)CC1 | 9.28 µM |
| 8 µM | inactive | 20.7 µM | Dose-dependent effect | inactive | < 10% | Active | < 10% | 25 µM | O=C(c1ccc(Cc2ccccc2)cc1)C1CCN(C(=O)c2cc(O)ccc2F)CC1 | 12.5 µM |
